Laboratory results: ChEMBL document CHEMBL4342508, “Discovery and Pharmacokinetics of Sulfamides and Guanidines as Potent Human Arginase 1 Inhibitors” (ACS Med Chem Lett, 2020)
Each block holds one molecule with its values, some of them ahead of it.

Assays:
Conditions in all cases: in vivo
[1] = Oral bioavailability in Sprague-Dawley rat at 10 mg/kg measured up to 24 hrs by LC-MS/MS analysis; assay type: ADME, organism-based
[2] = Clearance in Sprague-Dawley rat at 3 mg/kg, iv measured up to 24 hrs by LC-MS/MS analysis; assay type: ADME, organism-based
[3] = Clearance in rat; assay type: ADME
[4] = Oral bioavailability in rat; assay type: ADME, organism-based
Method in brief: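 Male Sprague–Dawley rats were dosed at 3 mg/kg i.v. and 10 mg/kg p.o., and plasma concentrations were followed over time for up to 24 h after dosing. Oral bioavailability comes from the p.o. versus i.v. plasma exposure profiles.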

[5] = Mean residence time in BALB/c mouse at 3 mg/kg, iv measured up to 24 hrs by LC-MS/MS analysis; assay type: ADME, organism-based
[6] = Mean residence time in Sprague-Dawley rat at 3 mg/kg, iv measured up to 24 hrs by LC-MS/MS analysis; assay type: ADME, organism-based
Method in brief: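 Male Sprague–Dawley rats dosed with the hydrochloride salt at 3 mg/kg i.v. or 10 mg/kg p.o.; plasma concentration–time profiles followed over 24 h, with PK parameters derived from them. Oral bioavailability comes from comparing the p.o. and i.v. arms.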

- bioavailability [1]: 89%
- clearance [2]: 2.3 mL/min/kg
Structure (SMILES): N[C@@H](CCCCB(O)O)C(=O)O

- clearance [3]: 10 mL/min/kg
- bioavailability [4]: 52%
Structure (SMILES): C[C@H](N)C(=O)N1C[C@H](CCCB(O)O)[C@](N)(C(=O)O)C1

- MRT [5]: 48.6 min
Structure (SMILES): NC(CCCCB(O)O)(CNS(N)(=O)=O)C(=O)O (configuration not stated)

- MRT [5]: 15.6 min
Structure (SMILES): N=C(N)NCC(N)(CCCCB(O)O)C(=O)O (configuration not stated)

- MRT [6]: 715 min
Structure (SMILES): N=C(N)NC[C@](N)(CCCCB(O)O)C(=O)O
